From paper PMC9358981 (Journal of pharmacological and toxicological methods, 2021)
“Also recorded” adds a separate entry of the source. Like-named read-outs stand apart in the source and are kept apart here.

Tests used:
human S1R = human S1R (Homo sapiens, UniProt Q99720); assay: Radioligand competition binding with [3H]-; details: for Pseudo-Hill slope at the S1R: competition with [3H]-(+)-pentazocine; for S2R/S1R ratio (Ki S2R / Ki S1R): selectivity for S1R over S2R, fold
human S2R = human S2R (Homo sapiens, UniProt Q5BJF2); assay: Radioligand competition binding with [3H]-DTG at the S2R; details: for Pseudo-Hill slope at the S2R: competition with [3H]-DTG
human S2R, sequence (Q5BJF2 whole entry): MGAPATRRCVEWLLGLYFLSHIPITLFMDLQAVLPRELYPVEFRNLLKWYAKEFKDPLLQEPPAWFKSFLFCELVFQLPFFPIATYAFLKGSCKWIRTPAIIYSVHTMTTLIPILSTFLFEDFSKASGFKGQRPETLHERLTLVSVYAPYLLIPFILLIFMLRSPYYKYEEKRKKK

MCF7-hS1R cells = assay: Bradykinin; type: cell-based, human; details: pre-treatment with sigma ligand
MN9D cells = assay: BDNF secretion via in situ ELISA; type: cell-based; details: for Stimulation of BDNF secretion (in words) / Efficacy of BDNF secretion: 10 μM, MN9D cells; for Efficacy of BDNF secretion: normalized to the maximal response of 10 μM 4-PPBP
PC-6-15 cells = assay: NGF induced neurite sprouting; type: cell-based, rat; details: for Effect on neurite sprouting, ligand alone / Potentiation of NGF induced neurite sprouting: 24 hours; for Effect on neurite sprouting, ligand alone: 0.5% serum; for Potentiation of NGF induced neurite sprouting: co-treated with 0.3 ng/mL NGF
Summary of the method: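 PC12-derived PC-6-15 cells overexpressing trkA, kept in RPMI1640 with 10% horse serum, 5% FBS and 0.1 mg/mL G418. Plated on type I collagen in 0.5% serum medium. Treated 24 hours in duplicate with vehicle (DMSO 1:1000 v/v), test compound, NGF (0.3–100 ng/mL concentration-response), or test compound plus 0.3 ng/mL NGF. Neurite length/cell was total traced neurite length divided by total cell count.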

[1] = 15 nM BD1063, Fractional Occupancy = [ligand]/([ligand]+Ki)
[2] = read-out: S1R affinity (Ki), displacement of 0.5 nM [3H]-(+)-pentazocine, MCF-7-S1R, mean ± SEM

human S1R, sequence (Q99720 whole entry): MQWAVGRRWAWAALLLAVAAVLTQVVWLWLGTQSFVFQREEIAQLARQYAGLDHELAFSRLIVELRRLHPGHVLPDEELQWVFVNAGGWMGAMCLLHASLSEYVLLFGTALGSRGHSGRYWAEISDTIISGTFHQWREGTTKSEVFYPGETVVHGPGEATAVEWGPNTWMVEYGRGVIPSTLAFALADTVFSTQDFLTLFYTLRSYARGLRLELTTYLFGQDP

## CN1CCN(CCc2ccc(Cl)c(Cl)c2)CC1 [BD1063]
Human S1R; [1]
  Calculated S1R occupancy: 74%
Human S1R
  Pseudo-Hill slope at the S1R: equal to unity
  S2R/S1R ratio (Ki S2R / Ki S1R): 38
Human S1R; [2]
  Ki: 0.0056 ± 0.0005 µM
Human S2R; [1]
  Calculated S2R occupancy: 7%
Human S2R
  Pseudo-Hill slope at the S2R: near unity
MCF7-hS1R cells
  Effect of sigma ligand on the bradykinin calcium response: no significant potentiation or suppression

## COc1cc2c(cc1OC)C(=O)C(CC1CCN(Cc3ccccc3)CC1)C2 (stereo not drawn) [Donepezil]
MN9D cells
  Stimulation of BDNF secretion (in words): BDNF secreting activity

## COCCCC/C(=N\OCCN)c1ccc(C(F)(F)F)cc1 [fluvoxamine]
PC-6-15 cells
  Effect on neurite sprouting, ligand alone: none of them had any effect
  Potentiation of NGF induced neurite sprouting: none of them had any effect

## O=C(OCCN1CCOCC1)C1(c2ccccc2)CCCCC1 [PRE-084]
Human S1R
  Pseudo-Hill slope at the S1R: −0.98
Human S2R
  Pseudo-Hill slope at the S2R: near unity
MN9D cells
  Stimulation of BDNF secretion (in words): no effect; also recorded: failed to stimulate BDNF secretion; also recorded: no activity
MCF7-hS1R cells
  Effect of sigma ligand on the bradykinin calcium response: no significant potentiation or suppression
PC-6-15 cells
  Effect on neurite sprouting, ligand alone: none of them had any effect
  Potentiation of NGF induced neurite sprouting: none of them had any effect

## CCCN(CCC)CCc1ccc(OC)c(OCCc2ccccc2)c1 [NE-100]
Human S1R
  Pseudo-Hill slope at the S1R: −3.1
Human S2R
  Pseudo-Hill slope at the S2R: near unity
MCF7-hS1R cells
  Effect of sigma ligand on the bradykinin calcium response: no significant potentiation or suppression

## CC(CN1c2ccccc2Sc2ccccc21)N(C)C (stereo not drawn) [Promethazine]
MN9D cells; MN9D, read-out: Efficacy for BDNF secretion, % of the maximum response
  Emax at 10 µM: 103%
PC-6-15 cells
  Potentiation of NGF induced neurite sprouting: neither 4-PPBP or promethazine enhanced NGF induced sprouting

## CCCCOCCOC(=O)C(c1ccccc1)N(CC)CC (stereo not drawn) [Cas# 1796909-31-3, 2-Butoxyethyl 2-(diethylamino)-2-phenylacetate]
MN9D cells
  Stimulation of BDNF secretion (in words): BDNF secreting activity

## CCC(C/C=C/c1ccccc1)(c1ccccc1)N(C)CC1CC1 (single isomer, unassigned; (+)) [(+)-Igmesine]
Human S1R; [2]
  Ki: 0.0092 ± 0.0022 µM
Human S1R
  S2R/S1R ratio (Ki S2R / Ki S1R): 18
MN9D cells; 24 hrs, mean ± SEM
  Efficacy of BDNF secretion: 0.42 ± 0.03
MN9D cells
  Stimulation of BDNF secretion (in words): BDNF secreting activity
MN9D cells; compound 10 μM + 15 nM BD1063, MN9D cells
  Reversal of the BDNF response by S1R-selective concentration of BD1063: could be reversed

## CCN(CC)CCOCCOC(=O)C(CC)(CC)c1ccccc1 [Oxeladin]
Human S1R
  Ki: 0.025 ± 0.0043 µM
Human S2R
  Ki: 0.148 ± 0.064 µM

## CCN(CC)CCOCCOC(=O)C1(c2ccccc2)CCCC1 [Carbetapentane]
Human S1R
  Ki: 0.0198 ± 0.0023 µM
  S2R/S1R ratio (Ki S2R / Ki S1R): 3
Human S2R
  Ki: 0.0557 ± 0.0038 µM
MN9D cells; 24 hrs, mean ± SEM
  Efficacy of BDNF secretion: 0.73 ± 0.05
PC-6-15 cells
  Effect on neurite sprouting, ligand alone: none of them had any effect
  Potentiation of NGF induced neurite sprouting: none of them had any effect

## (+)-SKF10047
MCF7-hS1R cells
  Effect of sigma ligand on the bradykinin calcium response: no significant potentiation or suppression

## CCC(C(=O)OCCOCCN(CC)CC)c1ccccc1 (stereo not drawn) [Butamirate]
Human S1R
  Ki: 0.0172 ± 0.0017 µM
Human S2R
  Ki: 0.214 ± 0.041 µM
MN9D cells
  Stimulation of BDNF secretion (in words): completely abolished the BDNF secretion activity

## c1ccc(CCCCN2CCC(c3ccccc3)CC2)cc1 [4-PPBP]
Human S1R
  Pseudo-Hill slope at the S1R: −3.1
Human S2R
  Pseudo-Hill slope at the S2R: near unity
MN9D cells; 10 μM 4-PPBP, 24 hrs, mean ± SEM, n = 3–10, baseline 75.4 ± 6.9
  Secreted BDNF at maximal stimulation: 128.6 ± 12.8 pg/mL
MN9D cells; 24 hrs, mean ± SEM
  Efficacy of BDNF secretion: 1
MN9D cells
  Stimulation of BDNF secretion (in words): robust BDNF secretion response
MCF7-hS1R cells
  Effect of sigma ligand on the bradykinin calcium response: no significant potentiation or suppression
PC-6-15 cells
  Effect on neurite sprouting, ligand alone: unable to stimulate neurite sprouting
  Potentiation of NGF induced neurite sprouting: neither 4-PPBP or promethazine enhanced NGF induced sprouting; also recorded: nor did it potentiate NGF induced sprouting

B1: NGF: nerve growth factor (βNGF, EMD Millipore) (protein, UniProt P01139 122-241, looked up)
Beta-nerve growth factor: SSTHPVFHMGEFSVCDSVSVWVGDKTTATDIKGKEVTVLAEVNINNSVFRQYFFETKCRASNPVESGCRGIDSKHWNSYCTTTHTFVKALTTDEKQAAWRFIRIDTACVCVLSRKATRRG
modifications: beta-NGF
PC-6-15 cells; 0.3 to 100 ng/mL tested
  Lowest concentration tested that induced neurite sprouting: 0.3 ng/mL
